TAAR1 ag: agonists of human TAAR1; CHO RD-HGA16 TAAR1, Fluo-8 calcium fluorescence; vehicle wells 0%, saturating PEA agonist 100%; hit rate 0.99% among 360,000; activation, % at 3 µM;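 active means activation above the mean activation of all test compounds in the run plus 3 SD, cut at about 38% in these data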
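System: CHO-derived RD-HGA16 cells with stable Gα16 and human TAAR1. Times: 17-24 h plating, Fluo-8 75 min 37 °C, 30 min RT. Measured by: calcium-sensitive Fluo-8 signal, excitation 470-495, emission 515-575 nm. Read-out basis: % activation relative to PEA EC100 response. Control set: DMSO and PEA EC100. Repeats: no replicates (n 1).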
TAAR1 antag: antagonists of human TAAR1; Q96RJ0; CHO RD-HGA16 TAAR1, Fluo-8 calcium fluorescence, antagonist; inhibition, % at 3 µM; hit rate 1.5% among 360,000; AID 624466;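 active means inhibition above a per-plate cutoff, the mean inhibition of test compounds on that plate plus 3 SD, cut at about 49% in these data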;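 further: 0% = DMSO plus EC80 beta-PEA response and 100% = DMSO alone without agonist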
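System: CHO RD-HGA16 cells bearing hTAAR1. Reagent: EC80 β-phenethylamine stimulus. Schedule: seeding 17-24 h prior, 75-min 37 °C, 30-min RT dye loading. Signal: Fluo-8 intracellular calcium dye fluorescence, real-time kinetic reads. Read-out: % inhibition from peak post-agonist over basal fluorescence ratio. Benchmarks: vehicle wells and EC80 agonist wells. Replicates: n of 1.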
OX1R antag-1: antagonists of human orexin 1 receptor (OX1R); OX1R-expressing cells, FRET antagonist read-out; inhibition, % at 6.6 µM; hit rate 1.8% among 330,000; AID 485270; in the data active means inhibition mostly above about 38%, no sharp cut-off; inactive means mostly below about 40%;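 further: 0% = agonist challenge alone and 100% = reference antagonist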
Target sequence (O43613 whole entry, looked up): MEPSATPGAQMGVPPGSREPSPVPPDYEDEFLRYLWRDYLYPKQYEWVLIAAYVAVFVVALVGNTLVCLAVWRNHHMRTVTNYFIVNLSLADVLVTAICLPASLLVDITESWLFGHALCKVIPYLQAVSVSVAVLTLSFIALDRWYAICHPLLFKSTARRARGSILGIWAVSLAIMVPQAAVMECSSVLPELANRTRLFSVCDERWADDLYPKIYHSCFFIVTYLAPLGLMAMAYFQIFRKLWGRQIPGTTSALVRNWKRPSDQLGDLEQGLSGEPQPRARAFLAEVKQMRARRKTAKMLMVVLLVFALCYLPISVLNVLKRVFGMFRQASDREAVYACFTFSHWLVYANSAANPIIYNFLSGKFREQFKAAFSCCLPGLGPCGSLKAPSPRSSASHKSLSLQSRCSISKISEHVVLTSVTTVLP
OX1R antag-2: human HCRTR1 antagonism; AID 434989; hit rate 0.43% among 330,000; O43613; inhibition, % at 5 µM; CHO/OX1R cells, Fluo-8 calcium fluorescence, orexin A;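 active means inhibition above its plate's threshold, mean inhibition of all tested compounds on the plate plus 3 SD, cut at about 37% in these data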;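 further: 0% = orexin A challenge wells and 100% = SB-334867-A antagonist wells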
GPR7 antag: human neuropeptides B/W receptor 1 antagonism | P48145 | GPR7-expressing cells, fluorescence antagonist assay | hit rate 1.1% among 290,000 | inhibition, % at 4.4 µM; in the data active means inhibition above about 16%, passing the limit was not always enough;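 further: cells stimulated with the agonist NPW; 0% = agonist with vehicle and 100% = vehicle without agonist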
CHO parental Ca: signal in parental CHO cells, OX1R antagonist counter-screen; parental CHO-K1, ATP-induced calcium, Fluo-8 fluorescence; inhibition, % at 5.6 µM; hit rate 0.63% among 330,000;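 active means inhibition above that plate's mean sample inhibition plus 3 SD, cut at about 26% in these data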;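 further: 0% = ATP-challenged DMSO wells and 100% = DMSO wells without ATP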
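Material: parental CHO cells / Compound: single nominal dose of 5.6 µM per compound / Signal: Fluo-8 fluorescence / Replicates: singlicate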
Numbers without * were called inactive; x = no result shown. An excerpt weighted towards active compounds, which were near 4.6% of everything screened.

SMILES	TAAR1 ag	TAAR1 antag	OX1R antag-1	OX1R antag-2	GPR7 antag	CHO parental Ca
Cc1cc(NC(=O)c2ccc(-c3ccccc3[N+](=O)[O-])o2)no1	4	2	27*	-11	x	1
CCC1Sc2ccccc2N(CC(=O)NCc2ccc3c(c2)OCO3)C1=O (stereo unspecified)	17	50*	24	-7	1	-10
Cc1ccc2nc(-c3cccc(Br)c3)c(Cc3ccsc3)n2c1	0	-15	x	x	x	x
CC(C=NNc1ccc([N+](=O)[O-])cn1)=Cc1ccccc1	0	0	x	x	x	x
O=C(COC(=O)c1ccccc1Nc1ccccc1)c1ccccc1	7	15	20	43*	2	6
CN1OC[C@@H]2CN(C(=S)Nc3cc(C(F)(F)F)cc(C(F)(F)F)c3)[C@H](c3ccccc3Br)C[C@@H]21	0	-16	x	x	x	x
O=C(C1CCN(S(=O)(=O)c2cccc3cccnc23)CC1)N1CCN(c2ccc(Cl)cc2)CC1	11	15	13	-20	17*	-2
COC(=O)C[C@@H]1CC[C@H](NC(=O)c2cnccn2)[C@@H](CO)O1	1	11	x	x	x	x
COc1cccc(/C=N/NC(=O)C(=O)NCc2ccco2)c1O	-1	12	41*	1	-9	-13
CCn1c(N2CCN(C(=O)c3ccco3)CC2)nc2ccccc21	1	-6	2	1	-6	-14
Cc1nnc(N2C(=O)c3cccc4cccc(c34)C2=O)s1	6	2	59*	-5	1	9
O=C(O)c1cnn2c(C(F)(F)F)cc(-c3ccco3)nc12	2	-3	49*	-4	-5	1
Cc1cc(C(=O)COC(=O)c2ccncc2)c(C)n1CCc1ccc(F)cc1	48*	10	-1	-12	4	4
Cc1ccc(C(C)C)cc1NC(=O)Nc1ccc([N+](=O)[O-])cc1	2	34	36	22	32	55*
Cc1nn(S(=O)(=O)c2cccs2)c(C)c1Sc1ccc([N+](=O)[O-])cc1	1	45	56	21	5	41*
CCOc1c(Cl)cc(C(=O)Nc2ccccc2C(=O)O)cc1Cl	18	13	63*	-6	12	-3
COc1ccccc1NNC(=O)c1cc(C(C)(C)C)nn1Cc1ccccc1	3	49*	55	-26	-12	-13
C[C@H](O)[C@@H]1C(=O)N2CCc3c([nH]c4c(-c5ccccc5)cccc34)[C@@H]2C[C@@H]1N(C)C(=S)Nc1ccc(C#N)cc1	4	6	x	x	x	x
O=C(/C=C/c1c(Cl)cccc1Cl)NCCc1ccccc1	38*	44	7	-11	-8	6
O=C(CCc1nnc(Cc2c[nH]c3ccccc23)o1)NCCC1CCCCO1 (stereo unspecified)	0	-1	x	x	x	x
CC1Cc2ccccc2N1c1ncnc2nc[nH]c12 (stereo unspecified)	x	x	74*	12	-9	-14
Cc1cn([C@H]2C[C@H](O)[C@@H](CCC(=O)NCc3cccc4ccccc34)O2)c(=O)[nH]c1=O	4	0	x	x	x	x
CCOC(=O)c1c(C)[nH]c(C)c1C(=O)COC(=O)c1cc2ccccc2cc1O	3	34	72*	0	0	-14
O=C1c2ccccc2-c2onc3ccc(NCCCn4ccnc4)c1c23	x	x	46*	57*	-6	40*
CN(C)CCCN(C(=O)c1ccc2c(c1)CCCC2)c1nc2cc3c(cc2s1)OCO3	41*	-7	11	-7	12	-1
SMILES	TAAR1 ag	TAAR1 antag	OX1R antag-1	OX1R antag-2	GPR7 antag	CHO parental Ca
COc1cc(NC(=O)CSc2ccc(-c3ccccn3)nn2)cc(OC)c1	6	-11	60*	2	-9	-15
O=C(Nc1ccc2oc(-c3cccnc3)nc2c1)c1cccnc1	9	12	24	-38	-8	3
Nc1cc(S(=O)(=O)Nc2ccc(Cl)cc2)ccc1N1CCOCC1	21	8	15	34	10	36*
CCC(=O)C1CCCN(C(=O)CCc2nnc(-c3ccc(C(C)=O)s3)o2)C1 (stereo unspecified)	1	-4	38*	-14	-13	-10
Cc1ccc(Cn2nnc3c(=O)n(CC(=O)OCc4ccccc4)cnc32)cc1	9	21	9	36	5	31*
CC(=O)N1CCN(c2ccc(S(=O)(=O)NCCN(C(C)C)C(C)C)cc2[N+](=O)[O-])CC1	4	-27	44	3	-6	-5
COCc1nnc(NC(=O)CSc2ccc(C)cc2)s1	36	-5	17	-15	13	-11
NC(CCc1ccccc1)c1csc(NC(=O)NCC2CCCCC2)n1 (stereo unspecified)	23	20	x	x	x	x
CSc1nc2nccc(-c3ccc4c(c3)OCO4)n2n1	1	-33	12	10	-10	-2
COC(=O)C1=C(C)N(Cc2ccc(C(F)(F)F)cc2)C(=NCc2ccc(OC)cc2)NC1c1ccccc1C(F)(F)F (stereo unspecified)	14	-15	x	x	x	x
O=C(Nc1ccc(F)cc1)c1ccccc1F	9	-2	-1	4	-7	-8
c1ccc(Cc2cnc(N3CCN(Cc4ccc5c(c4)OCCO5)CC3)nc2)cc1	-1	-29	x	x	x	x
Cc1cc([N+](=O)[O-])cc2ncccc12	-1	6	69*	0	-4	6
Cc1ccc(N2CCN(C(=O)C3CCCN(c4ncnc5c4nc4n5CCCCC4)C3)CC2)c(C)c1 (stereo unspecified)	7	-8	11	-15	-3	-32
COc1ccc(CNC(=O)c2cc3ccccc3oc2=O)cc1	4	8	8	-22	5	-20
CCOC(=O)CN1C(=O)S/C(=C/C=C/c2ccc(N(C)C)cc2)C1=O	45*	30	18	55*	11	32*
Cc1ccc(C(=O)N(C)[C@H]2C[C@H]3c4[nH]c5c(-c6ccccc6)cccc5c4CCN3C(=O)[C@H]2[C@H](C)O)cc1	2	2	x	x	x	x
CCc1ccc(S(=O)(=O)/N=C2\C=C(Nc3ccc(C(=O)O)cc3)C(=O)c3ccccc32)cc1	9	25	52*	-11	-29	-16
Cc1ccc(S(=O)(=O)NNC(=O)c2ccc3ccccc3n2)cc1	4	-8	21	-20	-10	-21
O=[N+]([O-])c1cccc(NC(=S)NCCc2ccccc2)c1	10	23	53*	-20	-5	17
C/C(Nc1ccccc1C(F)(F)F)=C1/CCOC1=O	1	-11	6	-11	-11	-19
O=C(CNC(=O)c1cccc(Cl)c1)N/N=C/c1cccnc1	0	-8	4	-8	-7	-2
Cc1cc(C(=O)Nc2ccc3c(c2)CCC3)ccc1[N+](=O)[O-]	-3	-23	45*	13	x	-22

Screening data deposited in PubChem BioAssay by The Scripps Research Institute Molecular Screening Center.
